Results as given in PubChem BioAssay.
Calls of active or inactive are those of the source.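 How the source made its calls, unless noted: active means fluorescence slope after compound addition differing from the mean of all tested samples at 99.7% confidence, mostly higher but some lower; inactive means the rest.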

Assays:
[1] = inhibitors of TNFa-induced NFkB p65 translocation, primary screen, imaging, HUVEC, MLSMR starter and 10KST1 sets (AID 438;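 active means inhibition above 20% together with a positive visual image hit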;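 further: compound added about 3h40 before a 20 min TNFalpha stimulation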;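 on inhibition: signal is the nuclear over cytoplasmic p65 intensity ratio per well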); conditions: HUVEC TNFa-induced p65 nuclear translocation; cell count: measured here: nuclei count (cytotoxicity indicator), at 2.08 µM; inhibition: at 2 µM, stronger effect = higher value, 0% TNFa-plus-vehicle, 100% no-TNFa wells
[2] = inhibitors of mutant huntingtin aggregation, primary screen, imaging, exon1htt(103Q)mCFP cells, high-content imaging (AID 483;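 active means visual image review flags a hit and inhibition of aggregation exceeds 20%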;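 further: compound exposure lasted 3 days before fixation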;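 on nuclei count: percent of the per-plate median nuclei count of sample wells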); conditions: exon1htt(103Q)mCFP cell line, aggregate imaging, at 2 µM; inhibition of aggregation: stronger effect = higher value; nuclei count: measured here: cell count, toxicity
[3] = inhibitors of E-selectin induction by TNFa, primary screen, imaging, HUVEC, immunofluorescence, MLSMR starter and 10KST1 sets (AID 487;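 active means visually confirmed hit in the image check and inhibition above 20%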;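 on inhibition: signal is fraction of cell area covered by stained E-selectin grains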;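 on nuclei count: 100% = median nuclei count of all wells on the same plate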); conditions: HUVEC TNFalpha-induced E-selectin immunofluorescence imaging, at 2 µM; inhibition: stronger effect = higher value; nuclei count: measured here: cell number, toxicity
[4] = molecular target: Voltage-gated potassium channel subunit beta-2 (Rattus norvegicus) (UniProt P62483); test: KvBeta enzyme negative modulators, primary screen, biochemical, NADPH fluorescence (AID 622;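 active means fluorescence slope higher than the sample average by over 3 SD, cut at about -0.22 in these data, passing the limit was not always enough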;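 further: slope of raw intensity against log time taken from 70 to 1610 s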); conditions: recombinant KvBeta, 4-cyanobenzaldehyde reduction, at 10 µM, stronger effect = higher value
Sequence of Voltage-gated potassium channel subunit beta-2 (Rattus norvegicus) (P62483 whole entry, looked up): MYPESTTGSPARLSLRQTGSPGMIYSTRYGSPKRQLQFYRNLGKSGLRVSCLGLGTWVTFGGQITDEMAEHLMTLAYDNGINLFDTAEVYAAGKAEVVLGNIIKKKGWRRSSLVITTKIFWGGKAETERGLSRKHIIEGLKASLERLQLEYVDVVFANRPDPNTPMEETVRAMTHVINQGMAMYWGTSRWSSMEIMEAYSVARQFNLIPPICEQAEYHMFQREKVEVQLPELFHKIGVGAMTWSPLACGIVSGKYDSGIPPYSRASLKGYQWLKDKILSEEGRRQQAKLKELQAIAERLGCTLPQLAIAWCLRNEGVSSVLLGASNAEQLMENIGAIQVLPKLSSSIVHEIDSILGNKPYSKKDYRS

[5] = molecular target: Voltage-gated potassium channel subunit beta-2 (Rattus norvegicus) (UniProt P62483); test: KvBeta positive modulators, primary screen, biochemical, NADPH fluorescence (AID 623;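 active means NADPH fluorescence slope more negative than the mean of all samples by about 3 SD, 99.7% confidence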;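 further: fluorescence intensity change per second fitted from 20 to 320 s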); conditions: Recombinant KvBeta, NADPH fluorescence decrease slope, 10 min; at 10 µM; stronger effect = lower value
[6] = molecular target: Muscarinic acetylcholine receptor M4 (Homo sapiens) (UniProt P08173); test: compounds altering M4/GIRK thallium flux, either direction, primary screen, M4 allosteric agonist project, cell-based, HEK293 M4/GIRK, BTC-AM (AID 625); conditions: at 10 µM, actives lie on both sides;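 further: thallium influx through GIRK channels coupled to M4 in HEK293 cells with BTC-AM dye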
Sequence of Muscarinic acetylcholine receptor M4 (Homo sapiens) (P08173 whole entry, looked up): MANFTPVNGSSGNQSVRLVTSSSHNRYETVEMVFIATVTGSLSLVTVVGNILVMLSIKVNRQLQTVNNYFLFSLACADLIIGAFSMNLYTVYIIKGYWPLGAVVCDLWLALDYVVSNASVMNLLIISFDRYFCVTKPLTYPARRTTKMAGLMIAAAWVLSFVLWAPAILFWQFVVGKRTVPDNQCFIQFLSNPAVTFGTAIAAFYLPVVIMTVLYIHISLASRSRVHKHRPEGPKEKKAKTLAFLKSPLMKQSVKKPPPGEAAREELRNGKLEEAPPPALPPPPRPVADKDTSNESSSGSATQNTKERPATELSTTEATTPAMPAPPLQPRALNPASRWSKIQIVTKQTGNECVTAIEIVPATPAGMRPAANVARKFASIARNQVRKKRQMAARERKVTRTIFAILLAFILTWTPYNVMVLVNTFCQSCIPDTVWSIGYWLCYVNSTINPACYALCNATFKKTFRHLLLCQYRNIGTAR
How it was run: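 assay system = HEK293 cells with M4 receptor and GIRK channels | medium = pH 7.3 thallium assay buffer | doses = 10 µM final, single point | timing = cells overnight at 37 °C, BTC-AM loading 1 h, reads 2 min total | signal = BTC-AM fluorescence, 1 Hz kinetic reads | read-out = post-addition slope, 15–24 s, of baseline-normalized fluorescence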

[7] = inhibitors of Sendai virus-induced IRF3 signaling, primary screen, TLR/RLR signaling modifier project, cell-based, Sendai virus stimulus, luciferase, 10K MLSCN set (AID 602276;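 active means inhibition at or above 50% at 10 µM; inactive means inhibition below 50%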;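 further: firefly luciferase from ISG56 promoter only with Renilla not read in this screen; 0% = Sendai virus plus DMSO and 100% = medium plus DMSO without virus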); conditions: HEK293 RL24 IRF3 luciferase reporter, at 10 µM, stronger effect = higher value
[8] = inhibitors of poly I:C-induced TLR3 signaling, primary screen, cell-based, poly I:C stimulus, luciferase, 10K MLSCN set (AID 602277;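 active means inhibition of the reporter signal at or above 50%; inactive means inhibition below 50%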); conditions: HEK293-TLR3 RL24 IRF3 luciferase reporter, at 10 µM, stronger effect = higher value

Cc1nc(-c2ccc(NC(=O)c3cccs3)cc2)cs1
cell count [1]: 369
inhibition [1]: -3.7% (inactive)
inhibition of aggregation [2]: 20.1% (inactive)
nuclei count [2]: 105%
inhibition [3]: -0.4% (inactive)
nuclei count [3]: 109%
fluorescence slope [4]: -0.427 (inactive)
NADPH fluorescence slope [5]: -4.1e-05 (inactive)
fluorescence slope [6]: 0.005 (inactive)
inhibition [7]: -23.5% (inactive)
inhibition [8]: -96.4% (inactive)

ON=C1/C(=N\O)CC2(C/C1=N/O)OCCO2
cell count [1]: 408
inhibition [1]: 2.2% (inactive)
inhibition of aggregation [2]: 22.4% (inactive)
nuclei count [2]: 69.5%
inhibition [3]: 7.1% (inactive)
nuclei count [3]: 89.7%
fluorescence slope [4]: -0.532 (inactive)
NADPH fluorescence slope [5]: -3.5e-05 (inactive)
fluorescence slope [6]: 0.00423 (inactive)
inhibition [7]: 17% (inactive)
inhibition [8]: 4.87% (inactive)

Cc1ccc(C)c(OCC(O)CN2C(C)CCCC2C)c1 (centres undefined)
cell count [1]: 379
inhibition [1]: 0% (inactive)
inhibition of aggregation [2]: 2.7% (inactive)
nuclei count [2]: 93.8%
inhibition [3]: -71.2% (inactive)
nuclei count [3]: 117%
fluorescence slope [4]: -0.526 (inactive)
NADPH fluorescence slope [5]: 5e-05 (inactive)
fluorescence slope [6]: 0.00528 (inactive)
inhibition [7]: 13.4% (inactive)
inhibition [8]: 26.5% (inactive)

Cc1cccn2c(=O)c3cc(C#N)c(=NC(=O)c4ccncc4)n(Cc4ccco4)c3nc12
cell count [1]: 386
inhibition [1]: -1% (inactive)
inhibition of aggregation [2]: 5% (inactive)
nuclei count [2]: 99.9%
inhibition [3]: -36.9% (inactive)
nuclei count [3]: 114%
fluorescence slope [4]: -0.535 (inactive)
NADPH fluorescence slope [5]: -1.2e-05 (inactive)
fluorescence slope [6]: 0.00818 (inactive)
inhibition [7]: 10.3% (inactive)
inhibition [8]: 19.4% (inactive)

CC(C)(C)OC(=O)N1CCN(c2ccc(NC(=O)c3cc4ccccc4oc3=O)cc2)CC1
cell count [1]: 409
inhibition [1]: 4.4% (inactive)
inhibition of aggregation [2]: -4.1% (inactive)
nuclei count [2]: 110%
inhibition [3]: -52.6% (inactive)
nuclei count [3]: 107%
fluorescence slope [4]: -0.582 (inactive)
NADPH fluorescence slope [5]: -4.9e-05 (inactive)
fluorescence slope [6]: 0.0076 (inactive)
inhibition [7]: 16.2% (inactive)
inhibition [8]: -11.3% (inactive)

CC(=O)NC1=NC(=O)/C(=C/N2CCCCC2)S1
cell count [1]: 391
inhibition [1]: -4.7% (inactive)
inhibition of aggregation [2]: 1.3% (inactive)
nuclei count [2]: 105%
inhibition [3]: -11.8% (inactive)
nuclei count [3]: 103%
fluorescence slope [4]: -0.459 (inactive)
NADPH fluorescence slope [5]: -3.8e-05 (inactive)
fluorescence slope [6]: 0.00493 (inactive)
inhibition [7]: 21.1% (inactive)
inhibition [8]: 16.4% (inactive)

CCN(C(=O)Cc1c(C(=O)O)[nH]c2ccccc12)c1cc(OC)ccc1OC
cell count [1]: 439
inhibition [1]: -5.2% (inactive)
inhibition of aggregation [2]: -10% (inactive)
nuclei count [2]: 120%
inhibition [3]: -36% (inactive)
nuclei count [3]: 143%
fluorescence slope [4]: -0.286 (inactive)
NADPH fluorescence slope [5]: -4e-05 (inactive)
fluorescence slope [6]: 0.00689 (inactive)
inhibition [7]: 13.8% (inactive)
inhibition [8]: 24.5% (inactive)

Cc1nc(C)c(C(=O)OCC(=O)N2CCN(c3ccccc3)CC2)s1
cell count [1]: 700
inhibition [1]: -4.8% (inactive)
inhibition of aggregation [2]: -3.6% (inactive)
nuclei count [2]: 99.4%
inhibition [3]: -18.7% (inactive)
nuclei count [3]: 102%
fluorescence slope [4]: -0.567 (inactive)
NADPH fluorescence slope [5]: -2e-05 (inactive)
fluorescence slope [6]: 0.00679 (inactive)
inhibition [7]: 16.8% (inactive)
inhibition [8]: 5.6% (inactive)

CN1CC=C2C(C#N)=C(N)C(C#N)(C#N)C(c3cccc(Cl)c3Cl)C2C1 (centres undefined)
cell count [1]: 566
inhibition [1]: -8.5% (inactive)
inhibition of aggregation [2]: -7.2% (inactive)
nuclei count [2]: 110%
inhibition [3]: -13.9% (inactive)
nuclei count [3]: 99.2%
fluorescence slope [4]: -0.399 (inactive)
NADPH fluorescence slope [5]: -0.000109 (inactive)
fluorescence slope [6]: 0.00362 (inactive)
inhibition [7]: 8.89% (inactive)
inhibition [8]: 9.8% (inactive)

CCCCCn1c(CN(C)Cc2ccccc2)nc2c1c(=O)n(C)c(=O)n2C
cell count [1]: 529
inhibition [1]: -12.2% (inactive)
inhibition of aggregation [2]: -2% (inactive)
nuclei count [2]: 86.5%
inhibition [3]: -110% (inactive)
nuclei count [3]: 110%
fluorescence slope [4]: -0.46 (inactive)
NADPH fluorescence slope [5]: -9.4e-05 (inactive)
fluorescence slope [6]: 0.00453 (inactive)
inhibition [7]: 18.2% (inactive)
inhibition [8]: -3.26% (inactive)

Cc1ccc(/C(O)=C2\C(=O)C(=O)N(CCCN(C)C)C2c2ccccn2)cc1 (centres undefined)
cell count [1]: 536
inhibition [1]: 0.9% (inactive)
inhibition of aggregation [2]: -3.7% (inactive)
nuclei count [2]: 98.9%
inhibition [3]: -53.4% (inactive)
nuclei count [3]: 132%
fluorescence slope [4]: -0.514 (inactive)
NADPH fluorescence slope [5]: -0.000162 (inactive)
fluorescence slope [6]: 0.00375 (inactive)
inhibition [7]: 16.3% (inactive)
inhibition [8]: 8.71% (inactive)

Cc1nn(-c2nc3ccccc3[nH]2)c(N)c1-c1ccccc1
cell count [1]: 666
inhibition [1]: -7.5% (inactive)
inhibition of aggregation [2]: -12.6% (inactive)
nuclei count [2]: 110%
inhibition [3]: -105% (inactive)
nuclei count [3]: 110%
fluorescence slope [4]: -0.47 (inactive)
NADPH fluorescence slope [5]: -2.8e-06 (inactive)
fluorescence slope [6]: 0.00573 (inactive)
inhibition [7]: -38.3% (inactive)
inhibition [8]: -134% (inactive)

O=c1nc(N2CCCC2)nc(Nc2ccccc2)[nH]1
cell count [1]: 478
inhibition [1]: 8.9% (inactive)
inhibition of aggregation [2]: -12.9% (inactive)
nuclei count [2]: 112%
inhibition [3]: -62.6% (inactive)
nuclei count [3]: 115%
fluorescence slope [4]: -0.559 (inactive)
NADPH fluorescence slope [5]: -4e-05 (inactive)
fluorescence slope [6]: 0.00545 (inactive)
inhibition [7]: 3.72% (inactive)
inhibition [8]: 3.61% (inactive)

c1ccc(CNc2ccc3c(c2)ncn3C2CCCCC2)nc1
cell count [1]: 171
inhibition [1]: -4.9% (inactive)
inhibition of aggregation [2]: 20% (inactive)
nuclei count [2]: 78.3%
inhibition [3]: -12.5% (inactive)
nuclei count [3]: 97%
fluorescence slope [4]: -0.58 (inactive)
NADPH fluorescence slope [5]: 4.2e-05 (inactive)
fluorescence slope [6]: 0.00406 (inactive)
inhibition [7]: -10.6% (inactive)
inhibition [8]: -24.3% (inactive)
